A short description of data set [1]: Lipophilicity index (Rm) (HPLC). Type of data set: physicochemical.
The subject of another data set is L1210. The data set is described as follows: Inhibition murine leukemia L1210 cell growth in culture. It counts as functional, cell-based. The conditions noted are these: Mus musculus. Summed up:
(§1)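 IC50 is the drug concentration, in nM, that inhibits growth of the cultured cell line by 50%.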

Data set [2] concerns Lewis lung carcinoma cell line. As to the kind of experiment: (§2) Percentage increase in life span of tumor bearing animals compared to non treated, tumor-bearing controls when treated at the optimal dose of 150 mg/kg/day intraperitoneally. Type of data set: functional. The conditions noted are these: Mus musculus, ip, route intraperitoneal.
Data set [3] relates to P388. Described as §2. Type of data set: functional. The note with it: Mus musculus, P388, ip; route intraperitoneal.
A short description of data set [4]: Selectivity ratio of IC50 of HCT to IC50 of L1210 cell lines. It counts as functional.
A further data set relates to HCT-8. As to the kind of experiment: Inhibition of human colon tumor (HCT-8) cell growth in culture. Type of data set: functional, cell-based. Summed up:
as §1

Data set [5] relates to P388. As to the kind of experiment: Percentage increase in life span of tumor bearing animals compared to non treated, tumor-bearing controls when treated at the optimal dose of 150 mg/kg/day intraperitoneally; IA denotes inactive. It counts as functional, organism-based. The note with it: Mus musculus. Summed up: (§3)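 Drug was given ip in 0.1 mL 30% v/v ethanol/water. For P388, 10^6 cells were inoculated ip and dosing was on days 1, 5 and 9, with >20% significant. For Lewis lung, 10^6 cells were inoculated iv and dosing was on days 5, 9 and 13, with >40% significant. The read-out is % lifespan increase over untreated controls.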

A short description of data set [6]: Base strength is expressed as pKa, determined in water at 25 degrees Centigrade by spectrophotometric method. It counts as physicochemical.
Data set [7] relates to Lewis lung carcinoma cell line. As to the kind of experiment: (§4) Percentage increase in life span of tumor bearing animals compared to non treated, tumor-bearing controls when treated at the optimal dose of 65 mg/kg/day intraperitoneally; IA denotes inactive. It counts as functional, organism-based. The note with it: Mus musculus. Summed up: as §3
The test system of data set [8] is P388. Described as §4. The conditions noted are these: Mus musculus. Type of data set: functional, organism-based. Summed up: as §3
Data set [9] relates to Lewis lung carcinoma cell line. As to the kind of experiment: (§5) Percentage increase in life span of tumor bearing animals compared to non treated, tumor-bearing controls when treated at the optimal dose of 100 mg/kg/day intraperitoneally. It counts as functional. The note with it: Mus musculus, ip, route intraperitoneal.
Data set [10] deals with P388. The data set is described as §5. It counts as functional. The conditions noted are these: Mus musculus, P388, ip; route intraperitoneal.
Data set [11] has as its system P388. As to the kind of experiment: Percent increase in life span of P388 cells compared to non treated, tumor-bearing controls when treated at the optimal dose of 225 mg/kg/day; IA denotes inactive. It counts as functional, organism-based. The conditions noted are these: Mus musculus.
In data set [12] the test system is P388. As to the kind of experiment: Percentage increase in life span of tumor (P388 cells) bearing animals compared to non treated, tumor-bearing controls when treated at the optimal dose of 45 mg/kg/day; IA denotes inactive. Type of data set: functional, organism-based. The conditions noted are these: Mus musculus.
Data set [13] concerns Lewis lung carcinoma cell line. The data set is described as follows: (§6) Percentage increase in life span of compound-treated, tumor bearing animals compared to non treated, tumor-bearing controls when treated at the optimal dose of 100 mg/kg. It counts as functional. The conditions noted are these: Mus musculus.
For data set [14], the system named is P388. The data set is described as §6. The conditions noted are these: Mus musculus. It counts as functional.
Data set [15] relates to P388. The data set is described as follows: Percentage increase in life span of tumor bearing animals compared to non treated, tumor-bearing controls when treated at the optimal dose of 4.5 mg/kg/day intraperitoneally. The conditions noted are these: Mus musculus, P388, ip; route intraperitoneal. Type of data set: functional.
The test system of data set [16] is Lewis lung carcinoma cell line. As to the kind of experiment: Percentage increase in life span of tumor bearing animals compared to non treated, tumor-bearing controls when treated at the optimal dose of 4.5 mg/kg/day intraperitoneally; IA denotes inactive. The conditions noted are these: Mus musculus. Type of data set: functional, organism-based. Summed up:
as §3

Calls of active or inactive are those of the source. No cut-off for these calls is given here.

A word on the IC50: it is the point on the concentration scale where inhibition reaches its midpoint. A word on the ILS: it is how much longer treated animals lived than controls. `CN(C)CCCNC(=O)c1cccc2cc3ccccc3nc12.Cl.Cl`: in data set [1], the Rm is on record as -0.1. Besides, the IC50 in the data set on L1210 came to 0.37 µM; in the data set with HCT-8 it was 2.9 µM. The ILS at 150 mg/kg/day in data set [2] is 84%; with P388 [3] it was 118%. In [4], the Ratio is given as 7.8.

For orientation: pKa means the negative logarithm of the acid dissociation constant. A low value points to a group that gives up its proton readily. For `CN(C)CCNC(=O)c1ccc2cc3ccccc3nc2c1.Cl.Cl`, the ILS entry in the data set on P388 [5] was “inactive”. For the same compound, the Rm in data set [1] is listed as -0.53. Further, half-maximal inhibition with L1210 (IC50) required 8.1 µM. Also, in data set [6], the pKa worked out at 3.94.

On to `CCN(CC)CCNC(=O)c1cccc2cc3ccccc3nc12.Cl.Cl`, for which the Rm in [1] is given as 0.17. Moreover, half-maximal inhibition in the data set with L1210 (IC50) was put at 0.63 µM. Also, the ILS at 150 mg/kg/day in [2] was 62%; with P388 [3], 61%.

For `CNCCNC(=O)c1cccc2cc3ccccc3nc12.Cl.Cl`, the ILS entry (in data set [7]; in the data set on P388 [8]) was “inactive” throughout. In data set [1], the Rm is listed as -0.27. Moreover, the IC50 in the data set with L1210 turned out to be 0.24 µM; in the data set with HCT-8, 0.62 µM. Moreover, the Ratio in data set [4] was found to be 2.6.

As for `CN(C)CCNC(=O)c1ccc(Cl)c2cc3ccccc3nc12.Cl.Cl`, the Rm in [1] was 0.04. Besides, the IC50 was 0.033 µM in the data set on L1210 and 0.37 µM in the data set on HCT-8. Further, the ILS at 100 mg/kg/day in data set [9] was determined as 120%; with P388 [10] it was 110%. The Ratio in data set [4] is on record as 11.2.

On to `CN(C)CCNC(=O)c1ccc2nc3ccccc3cc2c1.Cl.Cl`, for which the Rm in data set [1] was -0.57. In the data set with L1210, this compound yielded an IC50 of 9.3 µM. The ILS result in the data set on P388 [11] was “inactive”. This compound showed a pKa in data set [6] of 4.37.

In the case of `CN(C)CCNC(=O)c1cc(Cl)cc2cc3ccccc3nc12.Cl.Cl`, the Rm in [1] was 0.03. For the same compound, the IC50 in the data set on L1210 came out at 0.031 µM; in the data set with HCT-8, 0.44 µM. The ILS at 100 mg/kg/day in [9] worked out at 219%; in the data set with P388 [10], 62%. Besides, the Ratio in data set [4] came out at 14.2.

As to `Cc1c2ccccc2nc2c(C(=O)NCCN(C)C)cccc12.Cl.Cl`, in [1], the Rm was -0.33. For the same compound, the IA result in the data set with P388 [12] is “inactive”. In addition, the IC50 with L1210 is 0.15 µM; with HCT-8, 0.16 µM. In data set [6], the pKa is 4.34. In addition, the Ratio in [4] was determined as 1.1.

Consider `Cc1cc(C(=O)NCCN(C)C)c2nc3ccccc3cc2c1.Cl.Cl`, for which, in data set [1], the Rm is recorded as -0.04. Moreover, the IC50 is 0.13 µM with L1210 and 0.657 µM with HCT-8. The same compound registered an ILS at 150 mg/kg/day in data set [2] of 33%. The same compound came in with an ILS at 100 mg/kg/day with P388 [10] of 120%. For the same compound, the Ratio in [4] turned out to be 5.1.

Turning to `COc1cc(C(=O)NCCN(C)C)c2nc3ccccc3cc2c1.Cl.Cl`, the Rm in data set [1] was -0.13. For the same compound, the IC50 in the data set on L1210 is 0.03 µM; in the data set on HCT-8, 0.72 µM. In data set [6], this compound registered a pKa of 3.34. Besides, the figures for the increase in life span (ILS) at 100 mg/kg/day (in data set [9]; with P388 [10]) were 105% and 99%, respectively. In addition, the Ratio in [4] stood at 24.

On to `Cc1ccc2cc3cccc(C(=O)NCCN(C)C)c3nc2c1.Cl.Cl`, for which the Rm in data set [1] is -0.1. For the same compound, the ILS at 100 mg/kg in data set [13] amounted to 106%; in the data set with P388 [14], 82%. Moreover, the values for the IC50 in the data set on L1210 and in the data set with HCT-8 were 0.121 µM and 0.658 µM, respectively. In addition, the Ratio in [4] stood at 5.4 Ratio.

With `CN(C)CCNC(=O)c1cccc2c(N)c3ccccc3nc12`, the Rm in data set [1] is listed as -1.11. The compound also showed an ILS at 4.5 mg/kg/day with P388 [15] of 98%. In addition, the ILS entry in [16] is “inactive”. Moreover, in data set [4], the Ratio is listed as 3.7. In the data set on HCT-8, this compound displayed an IC50 of 0.055 µM.

For `Cc1ccc(C(=O)NCCN(C)C)c2nc3ccccc3cc12.Cl.Cl`, the Rm in [1] is given as 0.1. The IC50 in the data set with L1210 was determined as 0.037 µM; in the data set on HCT-8, 0.4 µM. This compound also showed an ILS at 100 mg/kg/day with P388 [10] of 71%. Moreover, the Ratio in data set [4] came to 10.8.
